# Results taken from ChEMBL document CHEMBL1149634, “1-Acylthiosemicarbazides, 1,2,4-triazole-5(4H)-thiones, 1,3,4-thiadiazoles and hydrazones containing 5-methyl-2-benzoxazolinones: synthesis, analgesic-anti-inflammatory and antimicrobial activities” (2007).
# Assays:
# Staphylococcus aureus = test: Antibacterial activity against Staphylococcus aureus ATCC 29213 after 24 hrs by broth microdilution test; assay type: functional; conditions: ATCC 29213, 24 h
# In short: (§1)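 NCCLS broth microdilution in Mueller-Hinton broth with an inoculum of 5 × 10^5 cfu/mL. Compounds were dissolved in DMSO, diluted in sterile water, and tested as twofold dilutions from 512 to 0.5 µg/mL. Plates were incubated at 35 °C for 24 h. MIC is the lowest concentration preventing visible growth.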
# Mus musculus [1] = test: Antiinflammatory activity against carrageenan-induced hind paw oedema in mouse assessed as swelling thickness at 50 mg/kg, po after 270 mins; assay type: functional
# In short: (§2)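 Fasted mice (n = 5–6) were dosed orally with the sample in 0.5% CMC/water. One hour later, carrageenan (0.5 mg/25 µl in 154 mM saline) was injected subplantar into the right hind paw. The right-minus-left footpad thickness difference was measured with dial gauge callipers every 90 min over 6 h. Inhibition % is calculated versus vehicle control; mean ± SEM, Student's t test.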
# Mus musculus [2] = test: Antiinflammatory activity against carrageenan-induced hind paw oedema in mouse assessed as inhibition of swelling thickness at 100 mg/kg, po after 270 mins; assay type: functional; conditions: 4.5 h; in short: as §2
# Enterococcus faecalis = test: Antibacterial activity against Enterococcus faecalis ATCC 29212 after 24 hrs by broth microdilution test; assay type: functional; conditions: ATCC 29212, 24 h; in short: as §1
# Mus musculus [3] = test: Antiinflammatory activity against carrageenan-induced hind paw oedema in mouse assessed as inhibition of swelling thickness at 100 mg/kg, po after 180 mins; assay type: functional; conditions: 3 h; in short: as §2
# Mus musculus [4] = test: Antiinflammatory activity against carrageenan-induced hind paw oedema in mouse assessed as inhibition of swelling thickness at 100 mg/kg, po after 90 mins; assay type: functional; conditions: 1.5 h; in short: as §2
# Mus musculus [5] = test: Antiinflammatory activity against carrageenan-induced hind paw oedema in mouse assessed as swelling thickness at 50 mg/kg, po after 90 mins; assay type: functional; in short: as §2
# Mus musculus [6] = test: Analgesic activity in mouse assessed as inhibition of acetic acid induced-abdominal writhing at 100 mg/kg, ip by Koster test; assay type: functional; conditions: Abdomen, route intraperitoneal
# Mus musculus [7] = test: Antiinflammatory activity against carrageenan-induced hind paw oedema in mouse assessed as swelling thickness at 50 mg/kg, po after 360 mins; assay type: functional; in short: as §2
# Mus musculus [8] = test: Toxicity in mouse assessed as ulceration effect at 200 mg/kg; assay type: functional, organism-based; set-up: dose 200 mg/kg
# In short: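 Mice given 200 mg/kg orally in the carrageenan oedema study were killed under deep ether anaesthesia 6 h after treatment. Stomachs were opened along the greater curvature and examined under a dissecting microscope for lesions or bleeding. Result is expressed as the ratio of ulcerated animals per group.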
# Mus musculus [9] = test: Analgesic activity in mouse assessed as inhibition of hind paw lick at 100 mg/kg, ip by hot plate test; assay type: functional; conditions: route intraperitoneal
# Mus musculus [10] = test: Antiinflammatory activity against carrageenan-induced hind paw oedema in mouse assessed as swelling thickness at 50 mg/kg, po after 180 mins; assay type: functional; in short: as §2
# Pichia kudriavzevii = test: Antifungal activity against Candida krusei ATCC 6258 after 48 hrs by broth microdilution test; assay type: functional; conditions: ATCC 6258, 48 h
# In short: (§3)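 Yeasts tested by NCCLS M27-A broth microdilution in RPMI 1640 (with L-glutamine, without sodium bicarbonate) with an inoculum of 0.5–2.5 × 10^3 cfu/mL. Compounds were prepared from DMSO solution diluted in water as twofold dilutions from 512 to 0.5 µg/mL. Plates were incubated at 35 °C for 48 h. MIC is the lowest concentration giving no visible growth.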
# Mus musculus [11] = test: Antiinflammatory activity against carrageenan-induced hind paw oedema in mouse assessed as inhibition of swelling thickness at 200 mg/kg, po after 360 mins; assay type: functional; conditions: 6 h; in short: as §2
# Pseudomonas aeruginosa = test: Antibacterial activity against Pseudomonas aeruginosa ATCC 27853 after 24 hrs by broth microdilution test; assay type: functional; conditions: ATCC 27853, 24 h; in short: as §1
# Candida parapsilosis = test: Antifungal activity against Candida parapsilosis ATCC 22019 after 48 hrs by broth microdilution test; assay type: functional; conditions: Lodderomyces parapsilosis, ATCC 22019, 48 h; in short: as §3
# Candida albicans = test: Antifungal activity against Candida albicans ATCC 90028 after 48 hrs by broth microdilution test; assay type: functional; conditions: ATCC 90028, 48 h; in short: as §3
# Mus musculus [12] = test: Antiinflammatory activity against carrageenan-induced hind paw oedema in mouse assessed as inhibition of swelling thickness at 200 mg/kg, po after 270 mins; assay type: functional; conditions: 4.5 h; in short: as §2
# Mus musculus [13] = test: Antiinflammatory activity against carrageenan-induced hind paw oedema in mouse assessed as inhibition of swelling thickness at 100 mg/kg, po after 360 mins; assay type: functional; conditions: 6 h; in short: as §2
# Mus musculus [14] = test: Antiinflammatory activity against carrageenan-induced hind paw oedema in mouse assessed as inhibition of swelling thickness at 200 mg/kg, po after 180 mins; assay type: functional; conditions: 3 h; in short: as §2
# Escherichia coli = test: Antibacterial activity against Escherichia coli ATCC 25922 after 24 hrs by broth microdilution test; assay type: functional; conditions: ATCC 25922, 24 h; in short: as §1
# Mus musculus [15] = test: Antiinflammatory activity against carrageenan-induced hind paw oedema in mouse assessed as inhibition of swelling thickness at 200 mg/kg, po after 90 mins; assay type: functional; conditions: 1.5 h; in short: as §2
# Mus musculus [16] = test: Antiinflammatory activity against carrageenan-induced hind paw oedema in mouse assessed as swelling thickness at 100 mg/kg, po after 270 mins; assay type: functional; in short: as §2
# Mus musculus [17] = test: Antiinflammatory activity against carrageenan-induced hind paw oedema in mouse assessed as swelling thickness at 100 mg/kg, po after 360 mins; assay type: functional; in short: as §2
Structure (SMILES),MIC (Staphylococcus aureus) [µg/mL],Activity (Mus musculus [1]) [%],inhibition in vivo at 100 mg/kg (Mus musculus [2]) [%],MIC (Enterococcus faecalis) [µg/mL],inhibition in vivo at 100 mg/kg (Mus musculus [3]) [%],inhibition in vivo at 100 mg/kg (Mus musculus [4]) [%],Activity (Mus musculus [5]) [%],inhibition in vivo at 100 mg/kg (Mus musculus [6]) [%],Activity (Mus musculus [7]) [%],inhibition in vivo at 100 mg/kg (Mus musculus [9]) [%],Activity (Mus musculus [10]) [%],MIC (Pichia kudriavzevii) [µg/mL],inhibition in vivo at 200 mg/kg (Mus musculus [11]) [%],MIC (Pseudomonas aeruginosa) [µg/mL],MIC (Candida parapsilosis) [µg/mL],MIC (Candida albicans) [µg/mL],inhibition in vivo at 200 mg/kg (Mus musculus [12]) [%],inhibition in vivo at 200 mg/kg (Mus musculus [14]) [%],MIC (Escherichia coli) [µg/mL],inhibition in vivo at 200 mg/kg (Mus musculus [15]) [%],also measured
CC1(C)S[C@@H]2[C@H](NC(=O)[C@H](N)c3ccccc3)C(=O)N2[C@H]1C(=O)O [AMPICILLIN],1,–,–,–,–,–,–,–,–,–,–,–,–,–,–,–,–,–,–,–,–
Cc1ccc2oc(=O)n(Cc3n[nH]c(=S)n3-c3ccccc3)c2c1,256,157.3,31.8,256,63.3,79.8,122.8,49.6,147.2,13,115.5,128,5.5,256,128,128,16.7,47.7,256,53.2,Activity (Mus musculus [8]): Not toxic; inhibition in vivo at 100 mg/kg (Mus musculus [13]): 27.4%
OC(Cn1cncn1)(Cn1cncn1)c1ccc(F)cc1F [FLUCONAZOLE],–,–,–,–,–,–,–,–,–,–,–,64,–,–,8,1,–,–,–,–,–
Cc1ccc2oc(=O)n(CC(=O)NN)c2c1,256,108.4,39.4,512,70.5,84.8,92.1,73.8,101.1,42,88.7,128,51.6,256,128,128,54.7,–,256,65.1,inhibition in vivo at 100 mg/kg (Mus musculus [13]): 27.4%
Cc1ccc2oc(=O)n(CC(=O)N/N=C/c3ccc(Cl)cc3)c2c1,> 512,111.8,5.3,> 512,5.1,64.7,72.5,62.5,107,50.7,89,256,7.7,> 512,256,128,17.2,22.8,> 512,17.1,inhibition in vivo at 100 mg/kg (Mus musculus [13]): 4.3%
CCNC(=S)NNC(=O)Cn1c(=O)oc2ccc(C)cc21,256,139.1,35.6,512,36.3,57.1,116.7,44.4,127.8,18.1,21.5,256,47.2,512,256,256,27.8,54.6,256,19.4,Activity (Mus musculus [8]): Not toxic; inhibition in vivo at 100 mg/kg (Mus musculus [13]): 29.3%
Cc1ccc2oc(=O)n(CC(=O)N/N=C/c3ccccc3)c2c1,256,108.8,–,512,30,79.8,98.3,62.5,115,23.9,100.1,128,–,256,128,128,27.2,37.8,256,63.5,Activity (Mus musculus [16]): 95.4%; Activity (Mus musculus [17]): 84.5%
CCCNC(=S)NNC(=O)Cn1c(=O)oc2ccc(C)cc21,256,188.2,13,512,46.1,79.8,147.3,59.7,176.7,18.1,147.1,256,6.6,512,256,256,11.1,25.1,256,29.1,Activity (Mus musculus [17]): 80.6%
CNC(=S)NNC(=O)Cn1c(=O)oc2ccc(C)cc21,512,187.2,–,256,33.8,64.7,118.2,61.7,188.9,23.9,125.2,128,27.5,128,128,128,35.2,–,256,58,Activity (Mus musculus [8]): Not toxic; Activity (Mus musculus [17]): 85.8%
